The target of assay [1] is Epidermal growth factor receptor (Homo sapiens, UniProt P00533, C797S/L858R/T790M). In words: Inhibition of EGFR L858R/T790M/C797S triple mutant (unknown origin) using fluoresceine-labelled poly-GT peptide as substrate incubated for 1 hr by TR-FRET assay. A general note: TR-FRET usually uses a lanthanide donor and a delayed reading to cut background.
In assay [2] the target is RAC-beta serine/threonine-protein kinase (Homo sapiens) (UniProt P31751). Description: Inhibition of His-tagged full length human recombinant AKT2 expressed in baculovirus expression system at 1 uM by Z'-LYTE assay. The essentials:
(§1)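 Z'-LYTE FRET kinase panel; phosphorylation of a reference peptide measured with ATP at each enzyme's Km. Compounds tested in 1% DMSO at 0.1 and/or 1 μM. Values are means of two independent experiments with standard deviations.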

For assay [3], the target named is AMP-activated protein kinase, AMPK (Homo sapiens) (UniProt P54646+O43741+P54619+Q9UGJ0+Q9Y478+Q13131+Q9UGI9). Description: Inhibition of human recombinant AMPK at 1 uM by Z'-LYTE assay. Type of assay: protein-complex assay. The essentials: as §1
Assay [4] has as its target T1, Aurora kinase A (Homo sapiens) (UniProt O14965).
T1 sequence (whole entry): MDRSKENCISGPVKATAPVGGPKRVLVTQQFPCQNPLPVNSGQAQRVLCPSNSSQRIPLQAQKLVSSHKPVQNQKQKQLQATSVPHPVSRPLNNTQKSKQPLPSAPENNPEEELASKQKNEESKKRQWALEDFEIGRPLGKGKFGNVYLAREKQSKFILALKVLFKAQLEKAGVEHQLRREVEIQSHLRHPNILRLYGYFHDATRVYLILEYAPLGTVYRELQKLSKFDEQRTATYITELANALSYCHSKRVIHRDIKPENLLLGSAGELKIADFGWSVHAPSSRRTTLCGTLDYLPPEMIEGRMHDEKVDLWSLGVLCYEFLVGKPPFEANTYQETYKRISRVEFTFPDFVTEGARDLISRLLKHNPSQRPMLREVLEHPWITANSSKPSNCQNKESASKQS
In words: Inhibition of His-tagged human full length recombinant AURKA expressed in baculovirus expression system at 1 uM by Z'-LYTE assay. The procedure, abridged: as §1

Assay [5] concerns the target Cyclin-dependent kinase 2 (Homo sapiens) (UniProt P24941). In words: Inhibition of human recombinant CDK2 at 1 uM by Z'-LYTE assay. The procedure, abridged: as §1
In assay [6] the target is Cyclin-dependent kinase 5 (Homo sapiens) (UniProt Q00535). Description: Inhibition of GST/His-tagged human full length recombinant CDK5 expressed in baculovirus expression system at 1 uM by Z'-LYTE assay. The procedure, abridged: as §1
The target of assay [7] is Tyrosine-protein kinase Blk (Homo sapiens) (UniProt P51451). Description: Inhibition of His-tagged human full length recombinant BLK expressed in baculovirus expression system at 1 uM by Z'-LYTE assay. The procedure, abridged: as §1
The target in assay [8] is Tyrosine-protein kinase Lck (Homo sapiens) (UniProt P06239). In words: Inhibition of human recombinant LCK at 1 uM by Z'-LYTE assay. The essentials: as §1
For assay [9], the target named is Proto-oncogene tyrosine-protein kinase Src (Homo sapiens) (UniProt P12931). In words: Inhibition of C-terminal His-tagged human recombinant SRC expressed in baculovirus expression system at 1 uM by Z'-LYTE assay. The procedure, abridged: as §1
Assay [10] has as its target Mitogen-activated protein kinase 3 (Homo sapiens) (UniProt P27361). Description: Inhibition of GST-tagged human full length recombinant ERK1 expressed in Escherichia coli at 1 uM by Z'-LYTE assay. The procedure, abridged: as §1
For assay [11], the target named is Fibroblast growth factor receptor 4 (Homo sapiens) (UniProt P22455). Description: Inhibition of His-tagged human recombinant FGFR4 ([…] residues) expressed in baculovirus expression system at 1 uM by Z'-LYTE assay. The essentials:
as §1

The target of assay [12] is T2, Inhibitor of nuclear factor kappa-B kinase subunit beta (Homo sapiens) (UniProt O14920).
T2 sequence (whole entry): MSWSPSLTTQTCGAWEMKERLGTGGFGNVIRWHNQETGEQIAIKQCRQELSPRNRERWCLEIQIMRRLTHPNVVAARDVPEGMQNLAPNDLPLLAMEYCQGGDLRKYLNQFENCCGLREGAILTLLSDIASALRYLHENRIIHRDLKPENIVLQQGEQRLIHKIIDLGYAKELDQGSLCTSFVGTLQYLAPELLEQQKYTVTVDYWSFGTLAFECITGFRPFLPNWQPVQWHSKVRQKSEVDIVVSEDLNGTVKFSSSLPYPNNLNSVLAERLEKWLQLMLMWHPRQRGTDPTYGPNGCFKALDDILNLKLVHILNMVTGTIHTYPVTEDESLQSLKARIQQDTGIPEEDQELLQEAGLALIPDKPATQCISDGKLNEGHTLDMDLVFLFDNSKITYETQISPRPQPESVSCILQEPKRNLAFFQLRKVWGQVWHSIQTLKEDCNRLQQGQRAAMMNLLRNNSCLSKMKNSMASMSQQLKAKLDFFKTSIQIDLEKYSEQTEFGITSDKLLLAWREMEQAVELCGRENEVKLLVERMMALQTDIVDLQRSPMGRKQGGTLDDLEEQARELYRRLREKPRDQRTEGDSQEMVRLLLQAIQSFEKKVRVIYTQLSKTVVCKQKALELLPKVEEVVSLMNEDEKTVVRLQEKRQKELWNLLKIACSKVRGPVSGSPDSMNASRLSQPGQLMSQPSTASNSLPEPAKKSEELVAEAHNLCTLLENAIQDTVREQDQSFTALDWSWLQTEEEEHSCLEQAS
In words: Inhibition of GST-tagged human full length recombinant IKKbeta expressed in baculovirus expression system at 1 uM by Z'-LYTE assay. The procedure, abridged: as §1

Assay [13] deals with Tyrosine-protein kinase JAK1 (Homo sapiens) (UniProt P23458). In words: Inhibition of GST-tagged human recombinant JAK1 (866 to 1154 residues) expressed in baculovirus expression system at 1 uM by Z'-LYTE assay. The procedure, abridged:
as §1

Assay [14] deals with Mitogen-activated protein kinase 14 (Homo sapiens) (UniProt Q16539). Description: Inhibition of GST-tagged human full length recombinant p38 alpha expressed in Escherichia coli at 1 uM by Z'-LYTE assay. The essentials:
as §1

Assay [15] deals with Platelet-derived growth factor receptor alpha (Homo sapiens) (UniProt P16234). In words: Inhibition of GST-tagged human recombinant PDGFR alpha (550 to 1089 residues) expressed in baculovirus expression system at 1 uM by Z'-LYTE assay. The essentials: as §1
In assay [16] the target is Rho-associated protein kinase 1 (Homo sapiens) (UniProt Q13464). In words: Inhibition of GST-tagged human recombinant ROCK1 (1 to 535 residues) expressed in baculovirus expression system at 1 uM by Z'-LYTE assay. The essentials: as §1
The target of assay [17] is Vascular endothelial growth factor receptor 2 (Homo sapiens) (UniProt P35968). Description: Inhibition of His-tagged human recombinant VEGFR2 (789 to 1356 residues) expressed in baculovirus expression system at 1 uM by Z'-LYTE assay. The procedure, abridged:
as §1

The subject of assay [18] is BaF3. In words: Cytotoxicity against mouse BaF3 cells harboring EGFR L858R/T790M/C797S triple mutant assessed as inhibition of cell proliferation measured after 72 hrs by MTS assay. Type of assay: functional, cell-based. Conditions: BaF3, 72 h. The procedure, abridged:
(§2)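 Ba/F3 cells carrying the respective EGFR triple mutant, grown in RPMI-1640 with 2 mM glutamine and 10% FBS at 37°C, 5% CO2. Seeded 20000 cells/well and treated the same day with increasing concentrations (DMSO ≤0.1% final). Viability read by MTS after 72 h, expressed as % inhibition versus untreated controls; at least three independent experiments.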
A general note: Tetrazolium dyes change colour on reduction, which living cells bring about.

Assay [19] has as its system BaF3. Description: Cytotoxicity against mouse BaF3 cells harboring EGFR del19/T790M/C797S triple mutant assessed as inhibition of cell proliferation measured after 72 hrs by MTS assay. Format: functional, cell-based. The procedure, abridged:
as §2

The source made the active and inactive calls. No cut-off for these calls is given here.

Sequence of Epidermal growth factor receptor (P00533 25-1210 T790M/C797S/L858R limits assumed): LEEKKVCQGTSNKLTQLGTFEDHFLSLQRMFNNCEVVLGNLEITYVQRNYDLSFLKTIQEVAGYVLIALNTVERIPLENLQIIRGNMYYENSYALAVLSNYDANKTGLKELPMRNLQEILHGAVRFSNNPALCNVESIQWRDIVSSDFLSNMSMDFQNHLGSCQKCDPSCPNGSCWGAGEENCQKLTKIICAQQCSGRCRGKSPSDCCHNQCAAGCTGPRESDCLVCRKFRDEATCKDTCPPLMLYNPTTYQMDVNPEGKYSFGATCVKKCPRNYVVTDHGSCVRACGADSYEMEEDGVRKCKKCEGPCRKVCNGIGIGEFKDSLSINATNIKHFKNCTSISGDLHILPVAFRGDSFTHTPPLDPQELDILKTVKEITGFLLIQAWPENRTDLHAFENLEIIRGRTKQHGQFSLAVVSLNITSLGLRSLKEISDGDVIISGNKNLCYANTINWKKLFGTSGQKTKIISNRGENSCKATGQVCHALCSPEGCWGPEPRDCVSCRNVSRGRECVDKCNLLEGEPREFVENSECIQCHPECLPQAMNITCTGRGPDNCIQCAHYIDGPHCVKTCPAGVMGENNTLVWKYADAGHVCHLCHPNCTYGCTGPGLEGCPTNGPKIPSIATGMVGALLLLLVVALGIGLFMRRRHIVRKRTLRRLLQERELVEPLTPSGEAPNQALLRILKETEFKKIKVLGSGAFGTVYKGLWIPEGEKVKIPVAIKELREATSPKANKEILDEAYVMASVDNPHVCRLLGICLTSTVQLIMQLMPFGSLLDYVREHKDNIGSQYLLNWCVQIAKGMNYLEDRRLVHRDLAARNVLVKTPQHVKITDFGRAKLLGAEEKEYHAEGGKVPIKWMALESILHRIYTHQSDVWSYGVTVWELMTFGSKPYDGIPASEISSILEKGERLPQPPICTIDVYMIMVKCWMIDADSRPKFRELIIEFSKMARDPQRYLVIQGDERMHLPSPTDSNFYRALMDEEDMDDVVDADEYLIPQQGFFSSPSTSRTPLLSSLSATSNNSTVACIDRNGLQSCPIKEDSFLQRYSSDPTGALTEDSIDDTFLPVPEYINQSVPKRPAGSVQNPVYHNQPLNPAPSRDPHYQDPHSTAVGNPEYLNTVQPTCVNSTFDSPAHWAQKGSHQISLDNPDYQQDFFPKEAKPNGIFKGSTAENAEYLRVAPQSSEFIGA
Sequence of Platelet-derived growth factor receptor alpha (Homo sapiens) (P16234 whole entry, the tested form may be a part): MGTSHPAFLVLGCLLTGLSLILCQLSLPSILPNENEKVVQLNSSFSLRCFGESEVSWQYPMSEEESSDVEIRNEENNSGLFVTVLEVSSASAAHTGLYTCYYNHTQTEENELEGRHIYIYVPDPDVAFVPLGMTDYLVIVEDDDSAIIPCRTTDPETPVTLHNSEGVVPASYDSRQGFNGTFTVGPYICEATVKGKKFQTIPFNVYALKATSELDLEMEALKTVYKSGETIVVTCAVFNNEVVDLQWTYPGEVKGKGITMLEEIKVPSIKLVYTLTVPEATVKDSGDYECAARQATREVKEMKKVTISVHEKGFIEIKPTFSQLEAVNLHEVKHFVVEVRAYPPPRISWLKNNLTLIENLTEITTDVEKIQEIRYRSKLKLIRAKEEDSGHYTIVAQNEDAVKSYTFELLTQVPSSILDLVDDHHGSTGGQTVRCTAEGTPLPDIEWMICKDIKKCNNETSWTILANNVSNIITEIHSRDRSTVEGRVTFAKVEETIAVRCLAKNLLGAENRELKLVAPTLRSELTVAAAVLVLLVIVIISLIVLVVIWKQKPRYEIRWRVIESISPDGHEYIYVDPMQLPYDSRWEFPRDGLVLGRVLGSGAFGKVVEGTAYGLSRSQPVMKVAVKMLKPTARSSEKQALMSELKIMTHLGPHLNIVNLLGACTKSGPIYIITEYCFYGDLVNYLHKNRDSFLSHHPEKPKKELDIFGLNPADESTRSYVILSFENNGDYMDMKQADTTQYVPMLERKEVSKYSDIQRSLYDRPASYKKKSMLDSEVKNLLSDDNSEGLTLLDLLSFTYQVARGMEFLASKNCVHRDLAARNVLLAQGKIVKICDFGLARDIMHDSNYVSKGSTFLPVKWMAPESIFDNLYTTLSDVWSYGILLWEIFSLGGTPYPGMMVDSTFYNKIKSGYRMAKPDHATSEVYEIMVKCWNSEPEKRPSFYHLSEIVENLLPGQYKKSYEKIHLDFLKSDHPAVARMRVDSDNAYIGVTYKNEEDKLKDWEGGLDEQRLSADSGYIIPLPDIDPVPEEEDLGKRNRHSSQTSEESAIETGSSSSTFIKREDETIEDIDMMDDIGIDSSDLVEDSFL
Sequence of Tyrosine-protein kinase Blk (Homo sapiens) (P51451 2-505 limits assumed): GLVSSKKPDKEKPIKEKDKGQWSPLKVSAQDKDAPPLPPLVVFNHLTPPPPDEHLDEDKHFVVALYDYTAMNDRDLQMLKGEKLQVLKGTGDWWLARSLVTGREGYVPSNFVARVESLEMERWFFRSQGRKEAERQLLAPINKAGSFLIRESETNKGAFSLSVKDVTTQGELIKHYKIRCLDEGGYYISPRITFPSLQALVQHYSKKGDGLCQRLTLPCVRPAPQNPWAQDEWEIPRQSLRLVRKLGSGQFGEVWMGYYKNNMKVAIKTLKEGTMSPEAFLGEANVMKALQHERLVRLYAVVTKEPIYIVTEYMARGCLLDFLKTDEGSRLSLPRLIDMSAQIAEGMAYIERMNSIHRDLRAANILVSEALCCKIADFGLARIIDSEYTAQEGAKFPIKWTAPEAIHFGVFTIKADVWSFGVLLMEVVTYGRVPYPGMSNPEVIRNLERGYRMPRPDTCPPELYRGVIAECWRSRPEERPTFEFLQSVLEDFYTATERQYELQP
Sequence of Fibroblast growth factor receptor 4 (Homo sapiens) (P22455 22-802 limits assumed): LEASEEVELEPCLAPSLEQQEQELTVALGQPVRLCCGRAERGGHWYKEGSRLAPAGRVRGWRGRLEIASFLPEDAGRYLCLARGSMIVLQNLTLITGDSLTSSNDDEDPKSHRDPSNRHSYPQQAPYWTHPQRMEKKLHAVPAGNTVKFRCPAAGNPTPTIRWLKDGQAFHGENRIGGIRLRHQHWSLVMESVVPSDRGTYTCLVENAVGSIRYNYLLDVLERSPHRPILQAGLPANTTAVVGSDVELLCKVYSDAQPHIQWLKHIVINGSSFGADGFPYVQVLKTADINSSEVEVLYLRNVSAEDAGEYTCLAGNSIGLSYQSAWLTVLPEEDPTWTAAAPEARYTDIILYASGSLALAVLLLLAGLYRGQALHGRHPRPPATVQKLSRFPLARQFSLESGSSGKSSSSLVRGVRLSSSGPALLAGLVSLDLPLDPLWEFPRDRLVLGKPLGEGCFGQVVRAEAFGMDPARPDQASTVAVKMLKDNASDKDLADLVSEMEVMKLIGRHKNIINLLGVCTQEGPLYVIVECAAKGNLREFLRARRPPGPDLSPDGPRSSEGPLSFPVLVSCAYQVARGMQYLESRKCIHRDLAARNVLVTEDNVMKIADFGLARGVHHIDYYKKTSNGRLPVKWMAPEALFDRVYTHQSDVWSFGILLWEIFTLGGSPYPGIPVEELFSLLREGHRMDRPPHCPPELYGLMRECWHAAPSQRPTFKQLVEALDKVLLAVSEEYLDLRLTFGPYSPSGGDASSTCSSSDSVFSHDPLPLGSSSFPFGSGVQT
Sequence of Mitogen-activated protein kinase 14 (Homo sapiens) (Q16539 whole entry): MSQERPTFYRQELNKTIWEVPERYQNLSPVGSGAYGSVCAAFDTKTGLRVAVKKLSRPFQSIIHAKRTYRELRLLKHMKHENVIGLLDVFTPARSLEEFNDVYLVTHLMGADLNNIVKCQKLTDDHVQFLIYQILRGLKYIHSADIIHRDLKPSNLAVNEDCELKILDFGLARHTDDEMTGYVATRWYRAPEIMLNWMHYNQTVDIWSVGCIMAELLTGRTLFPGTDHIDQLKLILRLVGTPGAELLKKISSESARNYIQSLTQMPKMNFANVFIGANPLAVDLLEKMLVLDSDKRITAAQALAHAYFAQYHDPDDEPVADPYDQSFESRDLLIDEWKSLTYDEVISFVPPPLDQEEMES
Sequence of Cyclin-dependent kinase 5 (Homo sapiens) (Q00535 whole entry, looked up): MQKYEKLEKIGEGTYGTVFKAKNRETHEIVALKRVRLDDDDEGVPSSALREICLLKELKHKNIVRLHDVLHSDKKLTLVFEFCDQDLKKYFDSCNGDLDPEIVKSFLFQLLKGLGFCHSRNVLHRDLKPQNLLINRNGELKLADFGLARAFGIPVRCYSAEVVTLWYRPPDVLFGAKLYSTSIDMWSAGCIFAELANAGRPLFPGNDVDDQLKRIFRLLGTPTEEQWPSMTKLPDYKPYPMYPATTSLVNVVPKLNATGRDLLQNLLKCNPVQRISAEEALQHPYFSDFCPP
Sequence of Proto-oncogene tyrosine-protein kinase Src (Homo sapiens) (P12931 2-536 limits assumed): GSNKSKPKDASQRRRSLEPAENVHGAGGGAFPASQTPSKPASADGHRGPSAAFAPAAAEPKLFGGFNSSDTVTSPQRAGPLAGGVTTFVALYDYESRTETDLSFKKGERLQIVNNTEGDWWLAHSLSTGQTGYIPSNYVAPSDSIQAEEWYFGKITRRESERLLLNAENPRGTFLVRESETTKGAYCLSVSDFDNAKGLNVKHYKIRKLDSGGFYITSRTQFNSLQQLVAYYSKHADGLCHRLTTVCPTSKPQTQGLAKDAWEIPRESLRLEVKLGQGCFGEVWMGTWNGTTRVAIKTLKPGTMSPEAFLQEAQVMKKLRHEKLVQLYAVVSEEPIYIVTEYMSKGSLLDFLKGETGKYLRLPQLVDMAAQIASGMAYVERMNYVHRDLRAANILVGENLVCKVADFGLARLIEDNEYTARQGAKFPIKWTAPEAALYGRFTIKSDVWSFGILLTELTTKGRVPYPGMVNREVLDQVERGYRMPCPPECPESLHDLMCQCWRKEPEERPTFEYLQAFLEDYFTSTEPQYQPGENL

For orientation: IC50 means the concentration that gives 50% inhibition. In assay [1], `COc1cc(N2CCN(C(C)=O)CC2)ccc1Nc1ncc(Cl)c(Nc2cccc(C(=O)Oc3ccc(F)cc3)c2)n1` came in with an IC50 of more than 10000 nM.

Consider `COc1cc(N2CCN(C(C)=O)CC2)ccc1Nc1ncc(Cl)c(Nc2cccc(NC(=O)CCl)c2)n1`, for which the IC50 in assay [1] came to 946 nM.

Turning to `COc1cc(N2CCN(C(C)=O)CC2)ccc1Nc1ncc(Cl)c(Nc2cccc(NCCS(=O)(=O)F)c2)n1`, it took 458 nM to reach half-maximal inhibition in assay [1] (IC50).

Molecule `COc1cc(N2CCN(C(C)=O)CC2)ccc1Nc1ncc(Cl)c(Nc2cccc(NC(C)=O)c2)n1` came in with an IC50 in assay [1] of 1100 nM. The inhibition result in [2], in assay [3], in assay [4], in assay [5], in assay [6] and in assay [7] was “inactive” each time. Also, the inhibition entry in assay [8], in assay [9], in assay [10], in assay [11], in [12] and in assay [14] was “inactive” each time. Also, in assay [16], the inhibition result was “inactive”. Also, the inhibition result in [13], in [15] and in [17] was “Active” each time.

For the molecule `C=CS(=O)(=O)Nc1cccc(Nc2nc(Nc3ccc(N4CCN(C(C)=O)CC4)cc3OC)ncc2Cl)c1`, the IC50 in assay [1] is 675 nM.

As for `C=CC(=O)Nc1cc(Nc2nccc(-c3cn(C)c4ccccc34)n2)c(OC)cc1N(C)CCN(C)C` [OSIMERTINIB], the IC50 with BaF3 [18] was more than 3000 nM. In addition, in the assay on BaF3 [19], the result was inactive.

The record behind these values is ChEMBL document CHEMBL4828755, “A sulfonyl fluoride derivative inhibits EGFRL858R/T790M/C797S by covalent modification of the catalytic lysine” (Eur J Med Chem, 2021).
